Key:
Adenosine receptor A1 = target: T1, Adenosine receptor A1 (Homo sapiens, UniProt P30542); assay: Displacement of [3H]CCPA from human adenosine A1 receptor expressed in CHO cells; type: cell-based
T1 sequence (P30542 whole entry): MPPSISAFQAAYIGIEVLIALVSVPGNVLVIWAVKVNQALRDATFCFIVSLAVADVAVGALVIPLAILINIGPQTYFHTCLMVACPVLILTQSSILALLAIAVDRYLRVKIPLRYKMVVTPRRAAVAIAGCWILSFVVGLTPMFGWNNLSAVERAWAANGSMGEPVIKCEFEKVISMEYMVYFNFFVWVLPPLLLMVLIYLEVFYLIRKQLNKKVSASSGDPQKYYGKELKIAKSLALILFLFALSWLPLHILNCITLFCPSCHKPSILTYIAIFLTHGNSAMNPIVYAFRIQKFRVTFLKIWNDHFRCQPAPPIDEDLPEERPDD
In short: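 Agonist radioligand competition on membranes from CHO cells stably transfected with human A1 receptor (1000 × g spin to clear debris, crude membranes pelleted at 100,000 × g, stored at -80 °C). Tracer 1 nM [3H]CCPA; non-specific binding defined with 1 mM theophylline. Ki computed from competition curves.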

Adenosine receptor A2b = target: T2, Adenosine receptor A2b (Homo sapiens, UniProt P29275); assay: Antagonist activity at human adenosine A2B receptor expressed in CHO cells assessed as inhibition of NECA-stimulated adenylyl cyclase activity; type: functional, cell-based
T2 sequence (P29275 whole entry): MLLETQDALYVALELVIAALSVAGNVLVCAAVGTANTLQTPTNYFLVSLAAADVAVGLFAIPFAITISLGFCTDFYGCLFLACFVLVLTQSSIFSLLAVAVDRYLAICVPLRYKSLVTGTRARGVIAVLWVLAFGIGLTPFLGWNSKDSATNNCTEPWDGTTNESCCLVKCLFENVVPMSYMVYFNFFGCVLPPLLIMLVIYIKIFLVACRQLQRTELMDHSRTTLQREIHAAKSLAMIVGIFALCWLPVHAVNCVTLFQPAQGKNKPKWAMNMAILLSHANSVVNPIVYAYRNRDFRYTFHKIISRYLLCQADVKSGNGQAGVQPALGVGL
In short: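 Affinity at human A2B receptor taken from inhibition of NECA-stimulated adenylyl cyclase activity. Membranes from stably transfected CHO cells were obtained by a single high-speed spin of the homogenate, resuspended in 50 mM Tris/HCl pH 7.4 and used at once.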

Adenosine receptor A2a = Adenosine receptor A2a (Homo sapiens, UniProt P29274); assay: Displacement of [3H]NECA from human adenosine A2A receptor expressed in CHO cells; type: cell-based
Chain of Adenosine receptor A2a (P29274 whole entry): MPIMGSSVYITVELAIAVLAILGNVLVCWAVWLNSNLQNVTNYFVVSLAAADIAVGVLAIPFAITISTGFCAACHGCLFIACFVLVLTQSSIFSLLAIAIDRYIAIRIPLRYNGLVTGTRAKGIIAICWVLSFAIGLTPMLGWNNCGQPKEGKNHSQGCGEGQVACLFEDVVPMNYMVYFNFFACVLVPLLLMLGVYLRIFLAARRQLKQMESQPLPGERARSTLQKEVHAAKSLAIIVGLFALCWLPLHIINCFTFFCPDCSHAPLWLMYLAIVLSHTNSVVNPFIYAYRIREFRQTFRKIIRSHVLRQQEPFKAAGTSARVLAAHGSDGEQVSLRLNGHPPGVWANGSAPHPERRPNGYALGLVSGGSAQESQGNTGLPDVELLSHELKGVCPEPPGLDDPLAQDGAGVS
In short: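 Membranes prepared from stably transfected CHO cells expressing human A2A receptor by two-step centrifugation (1000 × g, then 100,000 × g), frozen and kept at -80 °C. Competition against 30 nM [3H]NECA, with 100 µM R-PIA for non-specific binding. Ki obtained by competition-curve fitting.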

Adenosine receptor A3 = target: T3, Adenosine receptor A3 (Homo sapiens, UniProt P0DMS8); assay: Displacement of [3H]HEMADO from human adenosine A3 receptor expressed in CHO cells; type: cell-based
T3 sequence (P0DMS8 whole entry): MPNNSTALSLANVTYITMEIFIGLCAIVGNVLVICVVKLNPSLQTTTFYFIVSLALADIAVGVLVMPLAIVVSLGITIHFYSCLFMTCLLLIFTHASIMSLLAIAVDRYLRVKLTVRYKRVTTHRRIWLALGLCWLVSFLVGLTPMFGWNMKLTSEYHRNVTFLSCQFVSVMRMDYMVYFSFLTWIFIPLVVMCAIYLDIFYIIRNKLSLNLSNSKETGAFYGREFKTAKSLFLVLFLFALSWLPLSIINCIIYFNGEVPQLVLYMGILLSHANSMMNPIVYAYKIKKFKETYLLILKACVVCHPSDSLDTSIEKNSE
In short: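 Human A3 receptor binding in membranes from stably transfected CHO cells (low-speed then 100,000 × g pellet, stored at -80 °C). Radioligand was the agonist [3H]HEMADO at 1 nM; non-specific binding measured with 100 µM R-PIA. Ki values derived from competition experiments.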

Homo sapiens [1] = species: Homo sapiens; assay: Selectivity ratio of Ki for human adenosine A3 receptor to Ki for human adenosine A2A receptor
Homo sapiens [2] = species: Homo sapiens; assay: Selectivity ratio of Ki for human adenosine A1 receptor to Ki for human adenosine A2A receptor
Homo sapiens [3] = species: Homo sapiens; assay: Selectivity ratio of Ki for human adenosine A2B receptor to Ki for human adenosine A3 receptor
Homo sapiens [4] = species: Homo sapiens; assay: Selectivity ratio of Ki for human adenosine A2A receptor to Ki for human adenosine A3 receptor
[5] = target: T4, Adenosine receptors; A1 & A3 (Homo sapiens) (UniProt P30542+P0DMS8); assay: Selectivity ratio of Ki for human adenosine A1 receptor to Ki for human adenosine A3 receptor
[6] = tested on: adenosine A3/A2A receptor ratio (Homo sapiens); assay: Selectivity ratio of Ki for human adenosine A2A receptor to Ki for human adenosine A3 receptor
[7] = target: T4, Adenosine receptors; A1 & A3 (Homo sapiens); assay: Selectivity ratio of Ki for human adenosine A3 receptor to Ki for human adenosine A1 receptor
Homo sapiens [8] = species: Homo sapiens; assay: Selectivity ratio of Ki for human adenosine A2A receptor to Ki for human adenosine A1 receptor
Homo sapiens [9] = species: Homo sapiens; assay: Selectivity ratio of Ki for human adenosine A1 receptor to Ki for human adenosine A2B receptor
Homo sapiens [10] = species: Homo sapiens; assay: Selectivity ratio of Ki for human adenosine A2A receptor to Ki for human adenosine A2B receptor

Ki (Adenosine receptor A1) [nM] | Ki (Adenosine receptor A2b) [nM] | Ki (Adenosine receptor A2a) [nM] | Ki (Adenosine receptor A3) [nM] | SMILES | further results
10400 | > 10000 | 2010 | 2640 | COc1ccc(C(=O)Nc2nc(-c3ccccc3)c(-c3nc(N)nc(N(C)C)n3)s2)cc1 | 
> 10000 | > 10000 | 14400 | 36600 | Nc1nc(-c2sc(NC(=O)c3ccco3)nc2-c2ccccc2)nc2sc3c(c12)CCCC3 | 
406 | 9110 | 74.7 | 951 | O=C(Nc1nc(-c2ccccc2)c(C(=O)c2ccccn2)s1)c1ccco1 | Ratio Ki (Homo sapiens [1]): 13; Ratio Ki (Homo sapiens [2]): 5
801 | > 10000 | 327 | 567 | CN(C)c1nc(N)nc(-c2sc(NC(=O)c3ccccc3)nc2-c2ccccc2)n1 | 
> 10000 | > 10000 | > 10000 | > 10000 | Cc1ccc(C(=O)Nc2nc(-c3ccccc3)c(-c3nc(N)c4c5c(sc4n3)CCCC5)s2)cc1 | 
> 10000 | > 10000 | 8780 | 3930 | O=C(Nc1nc(-c2ccccc2)c(-c2nc3ccccc3c(=O)[nH]2)s1)c1ccco1 | 
3630 | > 30000 | 562 | 816 | Cc1ccc(C(=O)Nc2nc(-c3ccccc3)c(-c3nc(N)nc(N(C)C)n3)s2)cc1 | 
12000 | > 10000 | 5950 | 746 | Cc1sc2nc(-c3sc(NC(=O)c4ccco4)nc3-c3ccccc3)nc(N)c2c1C | Ratio Ki (Homo sapiens [3]): > 13; Ratio Ki (Homo sapiens [4]): 8; Ratio Ki [5]: 16
7240 | > 10000 | 4870 | 676 | Cc1sc2nc(-c3sc(NC(=O)c4ccccc4)nc3-c3ccccc3)nc(N)c2c1C | 
688 | > 10000 | 128 | 201 | COc1ccc(C(=O)Nc2nc(-c3ccccc3)c(C(=O)c3ccccn3)s2)cc1 | Ratio Ki (Homo sapiens [1]): 1.6; Ratio Ki (Homo sapiens [2]): 5.7
536 | 8000 | 179 | 918 | CN(C)c1nc(N)nc(-c2sc(NC(=O)c3ccco3)nc2-c2ccccc2)n1 | Ratio Ki [6]: 5; Ratio Ki (Homo sapiens [2]): 3
177 | > 10000 | 552 | 1870 | O=C(Nc1nc(-c2ccccc2)c(C(=O)c2cccnc2)s1)c1ccco1 | 
> 10000 | > 10000 | > 100000 | > 10000 | Cc1sc2nc(-c3sc(NC(=O)c4ccco4)nc3-c3ccccc3)[nH]c(=O)c2c1C | 
0.58 | 2.78 | 6.65 | 9.36 | O=C(Nc1nc(-c2ccccc2)c(-c2ccncc2)s1)c1ccco1 | Ratio Ki [7]: 16; Ratio Ki (Homo sapiens [8]): 11
> 10000 | > 10000 | > 10000 | > 10000 | COc1ccc(C(=O)Nc2nc(-c3ccccc3)c(C(=O)c3cccnc3)s2)cc1 | 
> 100000 | > 10000 | > 30000 | 2470 | COc1ccc(C(=O)Nc2nc(-c3ccccc3)c(-c3nc(N)c4c(C)c(C)sc4n3)s2)cc1 | 
276 | 841 | 193 | 2040 | O=C(Nc1nc(-c2ccccc2)c(-c2ccccn2)s1)c1ccco1 | Ratio Ki (Homo sapiens [9]): 0.33; Ratio Ki (Homo sapiens [10]): 0.23
> 30000 | > 10000 | > 30000 | 1380 | Cc1ccc(C(=O)Nc2nc(-c3ccccc3)c(-c3nc(N)c4c(C)c(C)sc4n3)s2)cc1 | 
> 10000 | > 10000 | > 10000 | > 10000 | COc1ccc(C(=O)Nc2nc(-c3ccccc3)c(-c3nc(N)c4c5c(sc4n3)CCCC5)s2)cc1 | 
> 10000 | > 10000 | > 10000 | > 10000 | Nc1nc(-c2sc(NC(=O)c3ccccc3)nc2-c2ccccc2)nc2sc3c(c12)CCCC3 | 

Reference: ChEMBL document CHEMBL2390947, “New insight into adenosine receptors selectivity derived from a novel series of [5-substituted-4-phenyl-1,3-thiazol-2-yl] benzamides and furamides” (Eur J Med Chem, 2013)
